Experimental data published in ChEMBL document CHEMBL1129508, “Betulinic acid derivatives: a new class of specific inhibitors of human immunodeficiency virus type 1 entry” (J Med Chem, 1996).

What was measured:
[1] = system: CCRF-CEM; assay: Inhibitory activity against the HIV-1 in CEM cells; type: functional, cell-based; conditions: Homo sapiens
Outline: (§1)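 HIV-1-induced cytopathicity in CEM 4 or MT-4 cell cultures was assessed by counting viable cells after MTT (3-(4,5-dimethylthiazol-2-yl)-2,5-diphenyltetrazolium bromide) staining. IC50 is the concentration that inhibits cytopathicity by 50%. For routine testing, the highest concentration was generally 3 µM, because solubility was limited above 10 µM.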

[2] = system: Human immunodeficiency virus 1; assay: Inhibitory activity tested against the HIV-1 in CEM cells; type: functional, organism-based; conditions: Human immunodeficiency virus 1, CCRF-CEM; outline: as §1
[3] = system: Human immunodeficiency virus 1; assay: Inhibitory activity tested against the HIV-1 in MT-4 cells; type: functional, organism-based; conditions: Human immunodeficiency virus 1, MT4; outline: as §1

Row | SMILES | IC50 [1] [nM] | IC50 [2] [nM] | IC50 [3] [nM]
1 | C=C(C)[C@@H]1CC[C@]2(C(=O)NCCCC(=O)NCCCCCC(=O)O)CC[C@]3(C)[C@H](CCC4[C@@]5(C)CC[C@H](O)C(C)(C)[C@@H]5CC[C@]43C)[C@@H]12 (some centres undefined) | 5500 |  | 
2 | C=C(C)[C@@H]1CC[C@]2(C(=O)NCCCCCCCC(=O)O)CC[C@]3(C)[C@H](CCC4[C@@]5(C)CC[C@H](O)C(C)(C)[C@@H]5CC[C@]43C)[C@@H]12 (some centres undefined) |  | 750 | 465
3 | C=C(C)[C@@H]1CC[C@]2(C(=O)NCCCCCCC(=O)NCCC(=O)O)CC[C@]3(C)[C@H](CCC4[C@@]5(C)CC[C@H](O)C(C)(C)[C@@H]5CC[C@]43C)[C@@H]12 (some centres undefined) | 4500 |  | 
4 | C=C(C)[C@@H]1CC[C@]2(C(=O)NCCCCCCCNC(=O)c3ccccc3C(=O)O)CC[C@]3(C)[C@H](CCC4[C@@]5(C)CC[C@H](O)C(C)(C)[C@@H]5CC[C@]43C)[C@@H]12 (some centres undefined) |  | 1800 | 
5 | C=C(C)[C@@H]1CC[C@]2(C(=O)NCCCCCCCC(=O)NC(C)(C)C(=O)O)CC[C@]3(C)[C@H](CCC4[C@@]5(C)CC[C@H](O)C(C)(C)[C@@H]5CC[C@]43C)[C@@H]12 (some centres undefined) |  | 133 | 89
6 | C=C(C)[C@@H]1CC[C@]2(C(=O)NCCCCCCCC(=O)N[C@@H](Cc3ccccc3)[C@@H](O)CC(=O)O)CC[C@]3(C)[C@H](CCC4[C@@]5(C)CC[C@H](O)C(C)(C)[C@@H]5CC[C@]43C)[C@@H]12 (some centres undefined) |  | 130 | 33
7 | C=C(C)[C@@H]1CC[C@]2(C(=O)NCCCCCCCC(=O)NC(CC(=O)O)C(F)(F)F)CC[C@]3(C)[C@H](CCC4[C@@]5(C)CC[C@H](O)C(C)(C)[C@@H]5CC[C@]43C)[C@@H]12 (some centres undefined) |  | 155 | 
8 | C=C(C)[C@@H]1CC[C@]2(C(=O)NCCCCCCCCCCCC(=O)O)CC[C@]3(C)[C@H](CCC4[C@@]5(C)CC[C@H](O)C(C)(C)[C@@H]5CC[C@]43C)[C@@H]12 (some centres undefined) |  | 550 | 250
9 | C=C(C)[C@@H]1CC[C@]2(C(=O)NCCCCCCCC(=O)N[C@@H](Cc3ccccc3)C(=O)O)CC[C@]3(C)[C@H](CCC4[C@@]5(C)CC[C@H](O)C(C)(C)[C@@H]5CC[C@]43C)[C@@H]12 (some centres undefined) |  | 2000 | 
10 | C=C(C)[C@@H]1CC[C@]2(C(=O)NCCCCCCCC(=O)N3CCC[C@H]3C(=O)O)CC[C@]3(C)[C@H](CCC4[C@@]5(C)CC[C@H](O)C(C)(C)[C@@H]5CC[C@]43C)[C@@H]12 (some centres undefined) |  | 640 | 58
11 | C=C(C)[C@@H]1CC[C@]2(C(=O)NCCCCCCCC(=O)NCC(C)C(=O)O)CC[C@]3(C)[C@H](CCC4[C@@]5(C)CC[C@H](O)C(C)(C)[C@@H]5CC[C@]43C)[C@@H]12 (some centres undefined) |  | 130 | 
12 | C=C(C)[C@@H]1CC[C@]2(C(=O)NCCCCCCCC(=O)N(C)CC(=O)O)CC[C@]3(C)[C@H](CCC4[C@@]5(C)CC[C@H](O)C(C)(C)[C@@H]5CC[C@]43C)[C@@H]12 (some centres undefined) |  | 250 | 333
13 | C=C(C)[C@@H]1CC[C@]2(C(=O)NCCCCCCCC(=O)N[C@@H](CCCCN)C(=O)O)CC[C@]3(C)[C@H](CCC4[C@@]5(C)CC[C@H](O)C(C)(C)[C@@H]5CC[C@]43C)[C@@H]12 (some centres undefined) |  | 10000 | 
14 | C=C(C)[C@@H]1CC[C@]2(C(=O)NCCCCCCCC(=O)NCC(=O)O)CC[C@]3(C)[C@H](CC[C@@H]4[C@@]5(C)CC[C@H](O)C(C)(C)[C@@H]5CC[C@]43C)[C@@H]12 |  | 150 | 156
15 | C=C(C)[C@@H]1CC[C@]2(C(=O)NCCCCCCCC(=O)N[C@H](CO)C(=O)O)CC[C@]3(C)[C@H](CCC4[C@@]5(C)CC[C@H](O)C(C)(C)[C@@H]5CC[C@]43C)[C@@H]12 (some centres undefined) |  | 1900 | 
16 | C=C(C)[C@@H]1CC[C@]2(C(=O)NCCCCCCCC(=O)NCC(O)CC(=O)O)CC[C@]3(C)[C@H](CCC4[C@@]5(C)CC[C@H](O)C(C)(C)[C@@H]5CC[C@]43C)[C@@H]12 (some centres undefined) |  | 200 | 33
17 | C=C(C)[C@@H]1CC[C@]2(C(=O)NCCCCCCCC(=O)N[C@@H](CC(C)C)[C@@H](O)CC(=O)O)CC[C@]3(C)[C@H](CCC4[C@@]5(C)CC[C@H](O)C(C)(C)[C@@H]5CC[C@]43C)[C@@H]12 (some centres undefined) |  | 50 | 40
18 | C=C(C)[C@@H]1CC[C@]2(C(=O)NCCCCCCCCC(=O)O)CC[C@]3(C)[C@H](CCC4[C@@]5(C)CC[C@H](O)C(C)(C)[C@@H]5CC[C@]43C)[C@@H]12 (some centres undefined) |  | 420 | 3400
19 | C=C(C)[C@@H]1CC[C@]2(C(=O)NCCCCCCCC(=O)N[C@@H](CC(N)=O)C(=O)O)CC[C@]3(C)[C@H](CCC4[C@@]5(C)CC[C@H](O)C(C)(C)[C@@H]5CC[C@]43C)[C@@H]12 (some centres undefined) |  | 950 | 
20 | C=C(C)[C@@H]1CC[C@]2(C(=O)NCCCCCCCCCCC(=O)O)CC[C@]3(C)[C@H](CCC4[C@@]5(C)CC[C@H](O)C(C)(C)[C@@H]5CC[C@]43C)[C@@H]12 (some centres undefined) |  | 230 | 443
21 | C=C(C)[C@@H]1CC[C@]2(C(=O)NCCCCCCCC(=O)N[C@@H](CC(=O)O)C(=O)O)CC[C@]3(C)[C@H](CCC4[C@@]5(C)CC[C@H](O)C(C)(C)[C@@H]5CC[C@]43C)[C@@H]12 (some centres undefined) |  | 18000 | 
22 | C=C(C)[C@@H]1CC[C@]2(C(=O)NCCCCCCCCCC(=O)O)CC[C@]3(C)[C@H](CCC4[C@@]5(C)CC[C@H](O)C(C)(C)[C@@H]5CC[C@]43C)[C@@H]12 (some centres undefined) |  | 600 | 420
23 | C=C(C)[C@@H]1CC[C@]2(C(=O)NCCCCCCCC(=O)N[C@@H](CO)C(=O)O)CC[C@]3(C)[C@H](CCC4[C@@]5(C)CC[C@H](O)C(C)(C)[C@@H]5CC[C@]43C)[C@@H]12 (some centres undefined) |  | 250 | 250
24 | C=C(C)[C@@H]1CC[C@]2(C(=O)NCCCCCCCC(=O)N[C@@H](CC(C)C)[C@H](O)CC(=O)O)CC[C@]3(C)[C@H](CCC4[C@@]5(C)CC[C@H](O)C(C)(C)[C@@H]5CC[C@]43C)[C@@H]12 (some centres undefined) |  | 50 | 44
25 | C=C(C)[C@@H]1CC[C@]2(C(=O)NCCCCCCCC(=O)N3CCCC(C(=O)O)C3)CC[C@]3(C)[C@H](CCC4[C@@]5(C)CC[C@H](O)C(C)(C)[C@@H]5CC[C@]43C)[C@@H]12 (some centres undefined) |  | 185 | 
26 | C=C(C)[C@@H]1CC[C@]2(C(=O)NCCCCCCCC(=O)NC(C)CC(=O)O)CC[C@]3(C)[C@H](CCC4[C@@]5(C)CC[C@H](O)C(C)(C)[C@@H]5CC[C@]43C)[C@@H]12 (some centres undefined) |  | 130 | 

Next, values leading:

Row | IC50 [1] [nM] | IC50 [2] [nM] | IC50 [3] [nM] | SMILES
27 |  | 105 | 40 | C=C(C)[C@@H]1CC[C@]2(C(=O)NCCCCCCCNC(=O)c3cccc(C(=O)O)c3)CC[C@]3(C)[C@H](CCC4[C@@]5(C)CC[C@H](O)C(C)(C)[C@@H]5CC[C@]43C)[C@@H]12 (some centres undefined)
28 |  | 100 | 94 | C=C(C)[C@@H]1CC[C@]2(C(=O)NCCCCCCCC(=O)NCCC(=O)O)CC[C@]3(C)[C@H](CCC4[C@@]5(C)CC[C@H](O)C(C)(C)[C@@H]5CC[C@]43C)[C@@H]12 (some centres undefined)
29 |  | 44 | 129 | C=C(C)[C@@H]1CC[C@]2(C(=O)NCCCCCCCC(=O)NCCCC(=O)O)CC[C@]3(C)[C@H](CCC4[C@@]5(C)CC[C@H](O)C(C)(C)[C@@H]5CC[C@]43C)[C@@H]12 (some centres undefined)
30 |  | 95 | 53 | C=C(C)[C@@H]1CC[C@]2(C(=O)NCCCCCCCNC(=O)CCC(=O)O)CC[C@]3(C)[C@H](CCC4[C@@]5(C)CC[C@H](O)C(C)(C)[C@@H]5CC[C@]43C)[C@@H]12 (some centres undefined)
31 |  | 85 | 47 | C=C(C)[C@@H]1CC[C@]2(C(=O)NCCCCCCCC(=O)NC(CC(=O)O)c3ccccc3)CC[C@]3(C)[C@H](CCC4[C@@]5(C)CC[C@H](O)C(C)(C)[C@@H]5CC[C@]43C)[C@@H]12 (some centres undefined)
32 |  | 61 |  | C=C(C)[C@@H]1CC[C@]2(C(=O)NCCCCCCCC(=O)NCCCCC(=O)O)CC[C@]3(C)[C@H](CCC4[C@@]5(C)CC[C@H](O)C(C)(C)[C@@H]5CC[C@]43C)[C@@H]12 (some centres undefined)
33 |  | 92 | 62 | C=C(C)[C@@H]1CC[C@]2(C(=O)NCCCCCCCC(=O)N[C@@H](C)C(=O)O)CC[C@]3(C)[C@H](CCC4[C@@]5(C)CC[C@H](O)C(C)(C)[C@@H]5CC[C@]43C)[C@@H]12 (some centres undefined)
34 |  | 50 | 34 | C=C(C)[C@@H]1CC[C@]2(C(=O)NCCCCCCCNC(=O)CC(=O)O)CC[C@]3(C)[C@H](CCC4[C@@]5(C)CC[C@H](O)C(C)(C)[C@@H]5CC[C@]43C)[C@@H]12 (some centres undefined)
35 |  | 80 |  | C=C(C)[C@@H]1CC[C@]2(C(=O)NCCCCCCCC(=O)Nc3cccc(C(=O)O)c3)CC[C@]3(C)[C@H](CCC4[C@@]5(C)CC[C@H](O)C(C)(C)[C@@H]5CC[C@]43C)[C@@H]12 (some centres undefined)
36 |  | 70 | 26 | C=C(C)[C@@H]1CC[C@]2(C(=O)NCCCCCCCC(=O)Nc3ccc(C(=O)O)cc3)CC[C@]3(C)[C@H](CCC4[C@@]5(C)CC[C@H](O)C(C)(C)[C@@H]5CC[C@]43C)[C@@H]12 (some centres undefined)
37 |  | 95 |  | C=C(C)[C@@H]1CC[C@]2(C(=O)NCCCCCCCC(=O)NC(F)CC(=O)O)CC[C@]3(C)[C@H](CCC4[C@@]5(C)CC[C@H](O)C(C)(C)[C@@H]5CC[C@]43C)[C@@H]12 (some centres undefined)
38 |  | 52 | 85 | C=C(C)[C@@H]1CC[C@]2(C(=O)NCCCCCCCC(=O)N[C@H](CCC(=O)O)CC(C)C)CC[C@]3(C)[C@H](CCC4[C@@]5(C)CC[C@H](O)C(C)(C)[C@@H]5CC[C@]43C)[C@@H]12 (some centres undefined)
39 |  | 110 | 22 | C=C(C)[C@@H]1CC[C@]2(C(=O)NCCCCCCCNC(=O)c3ccc(C(=O)O)cc3)CC[C@]3(C)[C@H](CCC4[C@@]5(C)CC[C@H](O)C(C)(C)[C@@H]5CC[C@]43C)[C@@H]12 (some centres undefined)
40 |  | 20 |  | C=C(C)[C@@H]1CC[C@]2(C(=O)NCCCCCCCNC(=O)CCCC(=O)O)CC[C@]3(C)[C@H](CCC4[C@@]5(C)CC[C@H](O)C(C)(C)[C@@H]5CC[C@]43C)[C@@H]12 (some centres undefined)
